Source: ChEMBL document CHEMBL1152839, “2-[2-Substituted-3-(3,4-dichlorobenzylamino)propylamino]-1H-quinolin-4-ones as Staphylococcus aureus methionyl-tRNA synthetase inhibitors” (Eur J Med Chem, 2009)
≈ marks a conversion by molar mass, not a printed value.

Columns and labels:
[1] = test system: Staphylococcus aureus; assay: Antibacterial activity against Staphylococcus aureus SP-N2 after 16 hrs at 36 degC by microdilution method; format: functional
How it was run: (§1)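 Broth microdilution per CLSI in Mueller-Hinton broth for staphylococci. Stock solutions were diluted in a 2-fold serial series to final test concentrations. The MIC was read as the lowest concentration that prevented visible bacterial growth after incubation at 36 °C. Mupirocin and amoxicillin were run by the same method as references.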

[2] = test system: Enterococcus faecalis; assay: Antibacterial activity against Enterococcus faecalis ATCC 19433 after 16 hrs at 36 degC by microdilution method; format: functional; details: ATCC 19433, 16 h
How it was run: (§2)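 Broth microdilution in Brain Heart Infusion broth, following NCCLS/CLSI. Test compounds were serially diluted 2-fold from stock. The MIC was the lowest concentration with no visible bacterial growth after incubation at 36 °C. Mupirocin and amoxicillin were tested the same way as references.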

[3] = test system: Staphylococcus aureus; assay: Antibacterial activity against methicillin-resistant Staphylococcus aureus KS2007-6 after 16 hrs at 36 degC by microdilution method; format: functional; how it was run: as §1
[4] = test system: Staphylococcus aureus; assay: Antibacterial activity against Staphylococcus aureus Smith after 16 hrs at 36 degC by microdilution method; format: functional
How it was run: (§3)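 Broth microdilution in Mueller-Hinton broth, following NCCLS/CLSI. Stock solutions were serially diluted 2-fold to the final test concentrations. The MIC was the lowest concentration that prevented visible growth after incubation at 36 °C. Mupirocin and amoxicillin were reference antibiotics run by the same method.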

[5] = test system: Staphylococcus epidermidis; assay: Antibacterial activity against Staphylococcus epidermidis ATCC 12228 after 16 hrs at 36 degC by microdilution method; format: functional; details: ATCC 12228, 16 h; how it was run: as §3
[6] = test system: Enterococcus faecium; assay: Antibacterial activity against Enterococcus faecium ATCC 10541 after 16 hrs at 36 degC by microdilution method; format: functional; details: ATCC 10541, 16 h; how it was run: as §2
[7] = test system: Staphylococcus aureus; assay: Antibacterial activity against Staphylococcus aureus GIORGIO after 16 hrs at 36 degC by microdilution method; format: functional; how it was run: as §3
[8] = test system: Staphylococcus aureus; assay: Antibacterial activity against Staphylococcus aureus ATCC 25923 after 16 hrs at 36 degC by microdilution method; format: functional; details: ATCC 25923, 16 h; how it was run: as §3
[9] = test system: Staphylococcus aureus; assay: Antibacterial activity against Staphylococcus aureus ATCC 10537 after 16 hrs at 36 degC by microdilution method; format: functional; details: ATCC 10537, 16 h; how it was run: as §3
[10] = test system: Staphylococcus aureus; assay: Antibacterial activity against Staphylococcus aureus ATCC 6538P after 16 hrs at 36 degC by microdilution method; format: functional; how it was run: as §3
[11] = Inhibition of Staphylococcus aureus methionyl-tRNA synthetase assessed as decrease in [35S]methionyl-tRNA generation
[12] = test system: Enterococcus faecalis; assay: Antibacterial activity against Enterococcus faecalis ATCC 29212 after 16 hrs at 36 degC by microdilution method; format: functional; details: ATCC 29212, 16 h; how it was run: as §2

SMILES	MIC [1]	MIC [2]	MIC [3]	MIC [4]	MIC [5]	MIC [6]	MIC [7]	MIC [8]	MIC [9]	MIC [10]	IC50 [11]	MIC [12]
O=C(OC(CNCc1ccc(Cl)c(Cl)c1)CNc1cc(=O)c2ccccc2[nH]1)c1ccccc1 (configuration not stated)	32 µg/mL (≈ 64.5 µM)	16 µg/mL (≈ 32.2 µM)	32 µg/mL (≈ 64.5 µM)	32 µg/mL (≈ 64.5 µM)	16 µg/mL (≈ 32.2 µM)	8 µg/mL (≈ 16.1 µM)	32 µg/mL (≈ 64.5 µM)	64 µg/mL (≈ 129 µM)	64 µg/mL (≈ 129 µM)	32 µg/mL (≈ 64.5 µM)	69.4 nM	16 µg/mL (≈ 32.2 µM)
CC(C)OC(CNCc1ccc(Cl)c(Cl)c1)CNc1cc(=O)c2ccccc2[nH]1 (configuration not stated)	16 µg/mL (≈ 36.8 µM)	4 µg/mL (≈ 9.21 µM)	8 µg/mL (≈ 18.4 µM)	16 µg/mL (≈ 36.8 µM)	16 µg/mL (≈ 36.8 µM)	2 µg/mL (≈ 4.6 µM)	32 µg/mL (≈ 73.7 µM)	16 µg/mL (≈ 36.8 µM)	16 µg/mL (≈ 36.8 µM)	16 µg/mL (≈ 36.8 µM)	91 nM	4 µg/mL (≈ 9.21 µM)
O=c1cc(NCCCNCc2ccc(Cl)c(Cl)c2)[nH]c2ccccc12	8 µg/mL (≈ 21.3 µM)	2 µg/mL (≈ 5.32 µM)	8 µg/mL (≈ 21.3 µM)	16 µg/mL (≈ 42.5 µM)	8 µg/mL (≈ 21.3 µM)	0.5 µg/mL (≈ 1.33 µM)	32 µg/mL (≈ 85 µM)	16 µg/mL (≈ 42.5 µM)	16 µg/mL (≈ 42.5 µM)	4 µg/mL (≈ 10.6 µM)	3.4 nM	2 µg/mL (≈ 5.32 µM)
CN(C)C(CNCc1ccc(Cl)c(Cl)c1)CNc1cc(=O)c2ccccc2[nH]1 (configuration not stated)	64 µg/mL (≈ 153 µM)	16 µg/mL (≈ 38.2 µM)	64 µg/mL (≈ 153 µM)	64 µg/mL (≈ 153 µM)	32 µg/mL (≈ 76.3 µM)	8 µg/mL (≈ 19.1 µM)	> 64 µg/mL	> 64 µg/mL	64 µg/mL (≈ 153 µM)	> 64 µg/mL	39.6 nM	16 µg/mL (≈ 38.2 µM)
C/C(=C\C(=O)OCCCCCCCCC(=O)O)C[C@@H]1OC[C@H](C[C@@H]2O[C@H]2[C@@H](C)[C@H](C)O)[C@@H](O)[C@H]1O [MUPIROCIN]	> 64 µg/mL	1 µg/mL (≈ 2 µM)	–	0.25 µg/mL (≈ 0.499 µM)	2 µg/mL (≈ 3.99 µM)	1 µg/mL (≈ 2 µM)	0.25 µg/mL (≈ 0.499 µM)	0.25 µg/mL (≈ 0.499 µM)	0.25 µg/mL (≈ 0.499 µM)	0.5 µg/mL (≈ 0.999 µM)	–	2 µg/mL (≈ 3.99 µM)
CC(C)(C)OC(=O)NC(CNCc1ccc(Cl)c(Cl)c1)CNc1cc(=O)c2ccccc2[nH]1 (configuration not stated)	32 µg/mL (≈ 65.1 µM)	32 µg/mL (≈ 65.1 µM)	32 µg/mL (≈ 65.1 µM)	32 µg/mL (≈ 65.1 µM)	32 µg/mL (≈ 65.1 µM)	8 µg/mL (≈ 16.3 µM)	32 µg/mL (≈ 65.1 µM)	32 µg/mL (≈ 65.1 µM)	32 µg/mL (≈ 65.1 µM)	32 µg/mL (≈ 65.1 µM)	103 nM	32 µg/mL (≈ 65.1 µM)
NC(CNCc1ccc(Cl)c(Cl)c1)CNc1cc(=O)c2ccccc2[nH]1 (configuration not stated)	64 µg/mL (≈ 164 µM)	64 µg/mL (≈ 164 µM)	64 µg/mL (≈ 164 µM)	64 µg/mL (≈ 164 µM)	32 µg/mL (≈ 81.8 µM)	16 µg/mL (≈ 40.9 µM)	64 µg/mL (≈ 164 µM)	64 µg/mL (≈ 164 µM)	64 µg/mL (≈ 164 µM)	64 µg/mL (≈ 164 µM)	137 nM	64 µg/mL (≈ 164 µM)
